SMILES strings stand for the structures. Values after ≈ are worked out from the molar mass of the structure shown. Active and inactive are the calls of the source. The calls are words filed in the database; no cut-off is given here.

The record followed here is ChEMBL document CHEMBL1949575, “Sclareol exhibits anti-inflammatory activity in both lipopolysaccharide-stimulated macrophages and the λ-carrageenan-induced paw edema model” (J Nat Prod, 2012).

Data set [1] has as its system Mus musculus. As to the kind of experiment: Antiinflammatory activity in ICR mouse assessed as inhibition of carrageenan-induced paw edema at 10 mg/kg, ip administered 30 mins before carrageenan challenge measured after 3 hrs by plethysmometer analysis. Format: functional, organism-based. Set-up: dose 10 mg/kg. The method in brief:
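Male ICR mice (n = 6) received saline, indomethacin 10 mg/kg or drug i.p. 30 min before 50 μL of 1% carrageenan in the right hind paw. Paw volume was read by plethysmometer immediately and at 1−5 h. Swelling was expressed as the ratio of right paw volume after carrageenan to volume before.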
In general terms: The carrageenan paw model is a standard test of acute inflammation.

Data set [2] deals with Mus musculus. Put plainly: Antiinflammatory activity in ICR mouse assessed as inhibition of carrageenan-induced iNOS protein expression in paw at 10 mg/kg, ip administered 30 mins before carrageenan challenge by Western blotting relative to control. Format: functional. The settings on record: route intraperitoneal. The method in brief:
(§1)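 Male ICR mice (18−25 g, n = 6 per group) given drug or saline i.p. 30 min before 50 μL of 1% carrageenan into the right hind paw plantar side. Paw soft tissue was homogenized in CHAPS buffer with protease inhibitors. About 30 μg protein run on 10% SDS-PAGE, immunoblotted for iNOS or COX-2, ECL detection, normalized to β-actin. Indomethacin 10 mg/kg as positive control.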
(Immunoblotting shows a protein as a band on a membrane.)

Data set [3] concerns Mus musculus. Put plainly: Antiinflammatory activity in ICR mouse assessed as inhibition of carrageenan-induced COX2 protein expression in paw at 10 mg/kg, ip administered 30 mins before carrageenan challenge by Western blotting relative to control. In kind it is functional. The settings on record: route intraperitoneal. The method in brief:
as §1

In data set [4] the test system is Mus musculus. As to the kind of experiment: Antiinflammatory activity in ICR mouse assessed as inhibition of carrageenan-induced neutrophil infiltration in paw at 10 mg/kg, ip administered 30 mins before carrageenan challenge. In kind it is functional, organism-based. The arrangement: dose 10 mg/kg.
Data set [5] relates to Mus musculus. As to the kind of experiment: Antiinflammatory activity in ICR mouse assessed as inhibition of carrageenan-induced decrease in CAT activity in liver at 10 mg/kg, ip administered 30 mins before carrageenan challenge measured after 5 hrs. The arrangement: dose 10 mg/kg. In kind it is functional, organism-based. In short, it runs like this:
(§2)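 Liver catalase, SOD and GPx activities determined 5 h after intrapaw carrageenan in ICR mice given drug i.p. 30 min beforehand. Indomethacin 10 mg/kg as positive control.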

The subject of data set [6] is Mus musculus. As to the kind of experiment: Antiinflammatory activity in ICR mouse assessed as inhibition of carrageenan-induced decrease in SOD activity in liver at 10 mg/kg, ip administered 30 mins before carrageenan challenge measured after 5 hrs. In kind it is functional, organism-based. Set-up: dose 10 mg/kg. The method in brief:
as §2

Data set [7] relates to Mus musculus. Put plainly: Antiinflammatory activity in ICR mouse assessed as inhibition of carrageenan-induced decrease in GPx activity in liver at 10 mg/kg, ip administered 30 mins before carrageenan challenge measured after 5 hrs. Format: functional, organism-based. The arrangement: dose 10 mg/kg. The method in brief: as §2
Data set [8] has as its system Mus musculus. As to the kind of experiment: Antiinflammatory activity in ICR mouse assessed as inhibition of carrageenan-induced TNFalpha level in paw serum at 10 mg/kg, ip administered 30 mins before carrageenan challenge measured after 5 hrs by ELISA. Format: functional, organism-based. The arrangement: dose 10 mg/kg. In short, it runs like this: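 ICR mice (n = 6) dosed i.p. 30 min before intraplantar 1% carrageenan; blood collected at sacrifice and stored at −80 °C. Serum TNF-α quantified by commercial ELISA, reported in pg/mL from the standard-curve regression. Indomethacin 10 mg/kg as reference.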

Data set [9] deals with Mus musculus. As to the kind of experiment: Antiinflammatory activity in ICR mouse assessed as inhibition of carrageenan-induced malondialdehyde level in paw serum at 10 mg/kg, ip administered 30 mins before carrageenan challenge measured after 5 hrs by TRARS method. Format: functional, organism-based. The arrangement: dose 10 mg/kg. The method in brief: (§3)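 Carrageenan (1%, 50 μL intraplantar) given to ICR mice 30 min after i.p. dosing; right hind paws dissected at end and kept at −80 °C. Malondialdehyde measured by thiobarbituric acid reaction under acidic high-temperature conditions, red TBARS complex read at 532 nm.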

Data set [10] has as its system RAW264.7. Put plainly: Antiinflammatory activity in mouse RAW264.7 cells assessed as inhibition of LPS-induced nitric oxide production treated 1 hr before LPS challenge measured after 24 hrs by Griess method. Format: functional, cell-based. The method in brief: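 RAW264.7 cells preincubated 1 h with drug at 0, 1, 5 or 10 μg/mL, then co-treated with 100 ng/mL LPS at 37 °C for 24 h. Culture medium mixed 1:1 with Griess reagent (1% sulfanilamide, 0.1% naphthyl ethylenediamine, 5% phosphoric acid), 10 min at room temperature, absorbance 540 nm against a nitrite standard curve.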
(Griess reagent forms a coloured azo dye with nitrite.)

For data set [11], the system named is RAW264.7. As to the kind of experiment: Cytotoxicity against LPS-stimulated mouse RAW264.7 cells assessed as cell viability at 10 ug/ml treated 1 hr before LPS challenge measured after 24 hrs by MTT assay. Format: cell-based. The settings on record: raw264.7, 24 h. In short, it runs like this:
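RAW264.7 cells (2 × 10^5/well) grown 1 day to near confluence, pretreated 1 h with drug (0−10 μg/mL), then co-stimulated with 100 ng/mL LPS for 24 h. After DPBS washes, cells got 0.5 mg/mL MTT for 2 h at 37 °C, then DMSO for 30 min, and absorbance was read at 570 nm.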

A short description of data set [12]: Cytotoxicity against human leukemia cells. Format: functional, cell-based. The settings on record: Leukemia cell.
Data set [13] in a line: Cytotoxicity against human breast cancer cells. In kind it is functional, cell-based. The settings on record: Cancer cell lines.
In data set [14] the test system is HCT-116. As to the kind of experiment: Cytotoxicity against human HCT116 cells. In kind it is functional, cell-based.
In data set [15] the test system is PBMC. As to the kind of experiment: Cytotoxicity against human PBMC. In kind it is cell-based.
Data set [16] has as its system RAW264.7. As to the kind of experiment: Antiinflammatory activity in mouse RAW264.7 cells assessed as inhibition of LPS-induced iNOS expression at 5 to 10 ug/ml by Western blotting. Format: functional, cell-based. The method in brief:
(§4)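 RAW264.7 macrophages in DMEM with 10% FBS were pretreated 1 h with drug (0−10 μg/mL), then co-stimulated with 100 ng/mL LPS for 24 h. Lysates (ice-cold Triton lysis buffer, pH 7.9) were blotted for iNOS or COX-2, with about 30 μg protein per lane and ECL detection. Bands normalized to β-actin, expressed relative to the LPS-only group as 100%.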

In data set [17] the test system is RAW264.7. As to the kind of experiment: Antiinflammatory activity in mouse RAW264.7 cells assessed as inhibition of LPS-induced COX2 expression at 5 to 10 ug/ml by Western blotting. In kind it is functional, cell-based. The method in brief:
as §4

For data set [18], the system named is Mus musculus. Put plainly: Antiinflammatory activity in ICR mouse assessed as inhibition of carrageenan-induced nitric oxide level in paw serum at 1 to 10 mg/kg, ip administered 30 mins before carrageenan challenge measured after 5 hrs by Griess method. In kind it is functional, organism-based. The method in brief:
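Mice pretreated i.p. 30 min before intraplantar 1% carrageenan; samples taken 5 h after injection. Homogenates diluted fourfold in water, deproteinized with zinc sulfate to a final 15 mg/mL, centrifuged at 10000g for 5 min. Supernatant mixed 1:1 with Griess reagent, 10 min at room temperature, A540. Nitrite quantified against a sodium nitrite standard curve.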

Data set [19] relates to Mus musculus. Put plainly: Antiinflammatory activity in ICR mouse assessed as inhibition of carrageenan-induced malondialdehyde level in paw serum at 1 mg/kg, ip administered 30 mins before carrageenan challenge measured after 5 hrs by TRARS method. In kind it is functional, organism-based. The arrangement: dose 1 mg/kg. The method in brief: as §3
In data set [20] the test system is Mus musculus. As to the kind of experiment: Antiinflammatory activity in ICR mouse assessed as inhibition of carrageenan-induced malondialdehyde level in paw at 10 mg/kg, ip administered 30 mins before carrageenan challenge by TRARS method. Set-up: dose 10 mg/kg. In kind it is functional, organism-based. In short, it runs like this: as §3
For data set [21], the system named is Mus musculus. As to the kind of experiment: Antiinflammatory activity in ICR mouse assessed as inhibition of carrageenan-induced decrease in CAT activity in liver at 5 mg/kg, ip administered 30 mins before carrageenan challenge measured after 5 hrs. In kind it is functional, organism-based. The arrangement: dose 5 mg/kg. In short, it runs like this:
as §2

Data set [22] deals with Mus musculus. As to the kind of experiment: Antiinflammatory activity in ICR mouse assessed as inhibition of carrageenan-induced decrease in SOD activity in liver at 5 mg/kg, ip administered 30 mins before carrageenan challenge measured after 5 hrs. Format: functional, organism-based. Set-up: dose 5 mg/kg. In short, it runs like this: as §2
Data set [23] relates to Mus musculus. Put plainly: Antiinflammatory activity in ICR mouse assessed as inhibition of carrageenan-induced decrease in GPx activity in liver at 5 mg/kg, ip administered 30 mins before carrageenan challenge measured after 5 hrs. In kind it is functional, organism-based. The arrangement: dose 5 mg/kg. In short, it runs like this: as §2
Data set [24] deals with Mus musculus. As to the kind of experiment: Antiinflammatory activity in ICR mouse assessed as inhibition of carrageenan-induced TNFalpha level in paw serum at 5 to 10 mg/kg, ip administered 30 mins before carrageenan challenge measured after 5 hrs by ELISA.

A word on the inhibition in vivo: it is the percentage by which the read-out fell short of the control. In the case of `COc1ccc2c(c1)c(CC(=O)O)c(C)n2C(=O)c1ccc(Cl)cc1` [INDOMETHACIN], the inhibition result in data set [1], in [4], in data set [5], in [6], in [7] and in data set [8] was “Active” each time. Further, the inhibition result in data set [9] is “Active”. The inhibition in vivo at 10 mg/kg was found to be 61.5% in [2] and 58.1% in data set [3].
Usually IC50 stands for the concentration that gives 50% inhibition. For the compound `C=C[C@](C)(O)CC[C@@H]1[C@@]2(C)CCCC(C)(C)[C@@H]2CC[C@@]1(C)O` [SCLAREOL], the inhibition result in data set [10] was “Dose-dependent effect”. For the same compound, the Activity result in [11] is reported as “Non-toxic”. For the same compound, the IC50 was 6 µg/mL (≈ 19.4 µM) in [12], 7 µg/mL (≈ 22.7 µM) in data set [13], 10.6 µg/mL (≈ 34.4 µM) in data set [14] and 10.7 µg/mL (≈ 34.7 µM) in data set [15]. Besides, the inhibition result in [16], in data set [17], in data set [1], in [18], in [19] and in [4] was “Active” each time. For the same compound, the inhibition entry in data set [20], in data set [21], in data set [22], in [23] and in data set [24] was “Active” each time. The inhibition in vivo at 10 mg/kg in [2] was determined as 69.6%; in [3] it was 70.3%.
